# Tested on: Pseudomonas aeruginosa
# Test: Antimicrobial activity against multidrug resistant Pseudomonas aeruginosa isolates by broth microdilution method
# Type: functional
# Method in brief: (§1)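 Nonduplicate, nonurine, drug-resistant clinical isolates collected from 40 US hospitals, October 2005 to March 2008. MICs determined by CLSI reference broth microdilution. The cephalosporin was tested alone and with tazobactam fixed at 4 μg/ml. Comparators were tested by the same method. P. aeruginosa ATCC 27853 served as quality control, with ranges of 0.25 to 1 μg/ml for both regimens.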
Structure (SMILES),MIC50,MIC90
CO/N=C(\C(=O)N[C@@H]1C(=O)N2C(C(=O)[O-])=C(C[N+]3(C)CCCC3)CS[C@H]12)c1csc(N)n1 [CEFEPIME],16 µg/mL,64 µg/mL
CC(C)(O/N=C(\C(=O)N[C@@H]1C(=O)N2C(C(=O)[O-])=C(C[n+]3ccccc3)CS[C@H]12)c1csc(N)n1)C(=O)O [CEFTAZIDIME],64 µg/mL,256 µg/mL
Cn1c(N)c(NC(=O)NCCN)c[n+]1CC1=C(C(=O)O)N2C(=O)[C@@H](NC(=O)/C(=N\OC(C)(C)C(=O)[O-])c3nsc(N)n3)[C@H]2SC1 [CEFTOLOZANE],2 µg/mL,> 64 µg/mL
O=C(O)c1cn(C2CC2)c2cc(N3CCNCC3)c(F)cc2c1=O [CIPROFLOXACIN],32 µg/mL,64 µg/mL
C[C@@H](O)[C@H]1C(=O)N2C(C(=O)O)=C(SCCNC=N)C[C@H]12 [IMIPENEM ANHYDROUS],16 µg/mL,128 µg/mL
C[C@H]1COc2c(N3CCN(C)CC3)c(F)cc3c(=O)c(C(=O)O)cn1c23.C[C@H]1COc2c(N3CCN(C)CC3)c(F)cc3c(=O)c(C(=O)O)cn1c23.O [LEVOFLOXACIN],32 µg/mL,128 µg/mL
C[C@@H](O)[C@H]1C(=O)N2C(C(=O)O)=C(S[C@@H]3CN[C@H](C(=O)N(C)C)C3)[C@H](C)[C@H]12 [MEROPENEM],16 µg/mL,128 µg/mL
NC[C@H]1O[C@H](O[C@H]2[C@H](O)[C@@H](O[C@H]3O[C@H](CO)[C@@H](O)[C@H](N)[C@H]3O)[C@H](N)C[C@@H]2N)[C@H](N)C[C@@H]1O [TOBRAMYCIN],128 µg/mL,256 µg/mL

# Tested on: Pseudomonas aeruginosa
# Test: Antimicrobial activity against imipenem resistant Pseudomonas aeruginosa isolates by broth microdilution method
# Type: functional
# Method in brief: as §1
Structure (SMILES),MIC50,MIC90,MIC
CO/N=C(\C(=O)N[C@@H]1C(=O)N2C(C(=O)[O-])=C(C[N+]3(C)CCCC3)CS[C@H]12)c1csc(N)n1 [CEFEPIME],8 µg/mL,32 µg/mL,
CC(C)(O/N=C(\C(=O)N[C@@H]1C(=O)N2C(C(=O)[O-])=C(C[n+]3ccccc3)CS[C@H]12)c1csc(N)n1)C(=O)O [CEFTAZIDIME],16 µg/mL,128 µg/mL,
Cn1c(N)c(NC(=O)NCCN)c[n+]1CC1=C(C(=O)O)N2C(=O)[C@@H](NC(=O)/C(=N\OC(C)(C)C(=O)[O-])c3nsc(N)n3)[C@H]2SC1 [CEFTOLOZANE],2 µg/mL,8 µg/mL,
O=C(O)c1cn(C2CC2)c2cc(N3CCNCC3)c(F)cc2c1=O [CIPROFLOXACIN],8 µg/mL,64 µg/mL,
C[C@@H](O)[C@H]1C(=O)N2C(C(=O)O)=C(SCCNC=N)C[C@H]12 [IMIPENEM ANHYDROUS],16 µg/mL,32 µg/mL,16 µg/mL
C[C@H]1COc2c(N3CCN(C)CC3)c(F)cc3c(=O)c(C(=O)O)cn1c23.C[C@H]1COc2c(N3CCN(C)CC3)c(F)cc3c(=O)c(C(=O)O)cn1c23.O [LEVOFLOXACIN],16 µg/mL,64 µg/mL,
C[C@@H](O)[C@H]1C(=O)N2C(C(=O)O)=C(S[C@@H]3CN[C@H](C(=O)N(C)C)C3)[C@H](C)[C@H]12 [MEROPENEM],16 µg/mL,32 µg/mL,
NC[C@H]1O[C@H](O[C@H]2[C@H](O)[C@@H](O[C@H]3O[C@H](CO)[C@@H](O)[C@H](N)[C@H]3O)[C@H](N)C[C@@H]2N)[C@H](N)C[C@@H]1O [TOBRAMYCIN],1 µg/mL,64 µg/mL,

# Tested on: Pseudomonas aeruginosa
# Test: Antimicrobial activity against Ceftazidime resistant Pseudomonas aeruginosa isolates by broth microdilution method
# Type: functional
# Method in brief: as §1
Structure (SMILES),MIC50,MIC90
CO/N=C(\C(=O)N[C@@H]1C(=O)N2C(C(=O)[O-])=C(C[N+]3(C)CCCC3)CS[C@H]12)c1csc(N)n1 [CEFEPIME],256 µg/mL,256 µg/mL
CC(C)(O/N=C(\C(=O)N[C@@H]1C(=O)N2C(C(=O)[O-])=C(C[n+]3ccccc3)CS[C@H]12)c1csc(N)n1)C(=O)O [CEFTAZIDIME],16 µg/mL,64 µg/mL
Cn1c(N)c(NC(=O)NCCN)c[n+]1CC1=C(C(=O)O)N2C(=O)[C@@H](NC(=O)/C(=N\OC(C)(C)C(=O)[O-])c3nsc(N)n3)[C@H]2SC1 [CEFTOLOZANE],4 µg/mL,16 µg/mL
O=C(O)c1cn(C2CC2)c2cc(N3CCNCC3)c(F)cc2c1=O [CIPROFLOXACIN],2 µg/mL,32 µg/mL
C[C@@H](O)[C@H]1C(=O)N2C(C(=O)O)=C(SCCNC=N)C[C@H]12 [IMIPENEM ANHYDROUS],64 µg/mL,256 µg/mL
C[C@H]1COc2c(N3CCN(C)CC3)c(F)cc3c(=O)c(C(=O)O)cn1c23.C[C@H]1COc2c(N3CCN(C)CC3)c(F)cc3c(=O)c(C(=O)O)cn1c23.O [LEVOFLOXACIN],4 µg/mL,64 µg/mL
C[C@@H](O)[C@H]1C(=O)N2C(C(=O)O)=C(S[C@@H]3CN[C@H](C(=O)N(C)C)C3)[C@H](C)[C@H]12 [MEROPENEM],4 µg/mL,32 µg/mL
NC[C@H]1O[C@H](O[C@H]2[C@H](O)[C@@H](O[C@H]3O[C@H](CO)[C@@H](O)[C@H](N)[C@H]3O)[C@H](N)C[C@@H]2N)[C@H](N)C[C@@H]1O [TOBRAMYCIN],1 µg/mL,4 µg/mL

# Tested on: Pseudomonas aeruginosa
# Test: Antimicrobial activity against tobramycin resistant Pseudomonas aeruginosa isolates by broth microdilution method
# Type: functional
# Method in brief: as §1
Structure (SMILES),MIC50,MIC90
Cn1c(N)c(NC(=O)NCCN)c[n+]1CC1=C(C(=O)O)N2C(=O)[C@@H](NC(=O)/C(=N\OC(C)(C)C(=O)[O-])c3nsc(N)n3)[C@H]2SC1 [CEFTOLOZANE],2 µg/mL,64 µg/mL
O=C(O)c1cn(C2CC2)c2cc(N3CCNCC3)c(F)cc2c1=O [CIPROFLOXACIN],32 µg/mL,128 µg/mL
C[C@@H](O)[C@H]1C(=O)N2C(C(=O)O)=C(SCCNC=N)C[C@H]12 [IMIPENEM ANHYDROUS],128 µg/mL,256 µg/mL
C[C@H]1COc2c(N3CCN(C)CC3)c(F)cc3c(=O)c(C(=O)O)cn1c23.C[C@H]1COc2c(N3CCN(C)CC3)c(F)cc3c(=O)c(C(=O)O)cn1c23.O [LEVOFLOXACIN],32 µg/mL,128 µg/mL
C[C@@H](O)[C@H]1C(=O)N2C(C(=O)O)=C(S[C@@H]3CN[C@H](C(=O)N(C)C)C3)[C@H](C)[C@H]12 [MEROPENEM],16 µg/mL,128 µg/mL
NC[C@H]1O[C@H](O[C@H]2[C@H](O)[C@@H](O[C@H]3O[C@H](CO)[C@@H](O)[C@H](N)[C@H]3O)[C@H](N)C[C@@H]2N)[C@H](N)C[C@@H]1O [TOBRAMYCIN],32 µg/mL,128 µg/mL

# Tested on: Pseudomonas aeruginosa
# Test: Antimicrobial activity against drug resistant Pseudomonas aeruginosa isolates by broth microdilution method
# Type: functional
# Method in brief: as §1
Structure (SMILES),MIC50,MIC90
CO/N=C(\C(=O)N[C@@H]1C(=O)N2C(C(=O)[O-])=C(C[N+]3(C)CCCC3)CS[C@H]12)c1csc(N)n1 [CEFEPIME],16 µg/mL,64 µg/mL
CC(C)(O/N=C(\C(=O)N[C@@H]1C(=O)N2C(C(=O)[O-])=C(C[n+]3ccccc3)CS[C@H]12)c1csc(N)n1)C(=O)O [CEFTAZIDIME],16 µg/mL,128 µg/mL
Cn1c(N)c(NC(=O)NCCN)c[n+]1CC1=C(C(=O)O)N2C(=O)[C@@H](NC(=O)/C(=N\OC(C)(C)C(=O)[O-])c3nsc(N)n3)[C@H]2SC1 [CEFTOLOZANE],2 µg/mL,2 µg/mL
C[C@@H](O)[C@H]1C(=O)N2C(C(=O)O)=C(SCCNC=N)C[C@H]12 [IMIPENEM ANHYDROUS],8 µg/mL,32 µg/mL
C[C@H]1COc2c(N3CCN(C)CC3)c(F)cc3c(=O)c(C(=O)O)cn1c23.C[C@H]1COc2c(N3CCN(C)CC3)c(F)cc3c(=O)c(C(=O)O)cn1c23.O [LEVOFLOXACIN],8 µg/mL,64 µg/mL
C[C@@H](O)[C@H]1C(=O)N2C(C(=O)O)=C(S[C@@H]3CN[C@H](C(=O)N(C)C)C3)[C@H](C)[C@H]12 [MEROPENEM],8 µg/mL,32 µg/mL
NC[C@H]1O[C@H](O[C@H]2[C@H](O)[C@@H](O[C@H]3O[C@H](CO)[C@@H](O)[C@H](N)[C@H]3O)[C@H](N)C[C@@H]2N)[C@H](N)C[C@@H]1O [TOBRAMYCIN],2 µg/mL,128 µg/mL

# Tested on: Pseudomonas aeruginosa
# Test: Antimicrobial activity against piperacillin-tazobactam resistant Pseudomonas aeruginosa isolates by broth microdilution method
# Type: functional
# Method in brief: as §1
Structure (SMILES),MIC50,MIC90
CO/N=C(\C(=O)N[C@@H]1C(=O)N2C(C(=O)[O-])=C(C[N+]3(C)CCCC3)CS[C@H]12)c1csc(N)n1 [CEFEPIME],16 µg/mL,32 µg/mL
CC(C)(O/N=C(\C(=O)N[C@@H]1C(=O)N2C(C(=O)[O-])=C(C[n+]3ccccc3)CS[C@H]12)c1csc(N)n1)C(=O)O [CEFTAZIDIME],32 µg/mL,128 µg/mL
Cn1c(N)c(NC(=O)NCCN)c[n+]1CC1=C(C(=O)O)N2C(=O)[C@@H](NC(=O)/C(=N\OC(C)(C)C(=O)[O-])c3nsc(N)n3)[C@H]2SC1 [CEFTOLOZANE],2 µg/mL,8 µg/mL
O=C(O)c1cn(C2CC2)c2cc(N3CCNCC3)c(F)cc2c1=O [CIPROFLOXACIN],1 µg/mL,32 µg/mL
C[C@@H](O)[C@H]1C(=O)N2C(C(=O)O)=C(SCCNC=N)C[C@H]12 [IMIPENEM ANHYDROUS],64 µg/mL,256 µg/mL
C[C@H]1COc2c(N3CCN(C)CC3)c(F)cc3c(=O)c(C(=O)O)cn1c23.C[C@H]1COc2c(N3CCN(C)CC3)c(F)cc3c(=O)c(C(=O)O)cn1c23.O [LEVOFLOXACIN],4 µg/mL,64 µg/mL
C[C@@H](O)[C@H]1C(=O)N2C(C(=O)O)=C(S[C@@H]3CN[C@H](C(=O)N(C)C)C3)[C@H](C)[C@H]12 [MEROPENEM],2 µg/mL,32 µg/mL
NC[C@H]1O[C@H](O[C@H]2[C@H](O)[C@@H](O[C@H]3O[C@H](CO)[C@@H](O)[C@H](N)[C@H]3O)[C@H](N)C[C@@H]2N)[C@H](N)C[C@@H]1O [TOBRAMYCIN],1 µg/mL,4 µg/mL

# Source: ChEMBL document CHEMBL1212785, “In vitro potency of CXA-101, a novel cephalosporin, against Pseudomonas aeruginosa displaying various resistance phenotypes, including multidrug resistance” (2010)
